The term IC50 denotes the concentration at which inhibition is half-maximal.

Experiment [1] deals with T1, Fatty-acid amide hydrolase 1 (Rattus norvegicus, UniProt P97612).
T1 sequence (P97612 whole entry): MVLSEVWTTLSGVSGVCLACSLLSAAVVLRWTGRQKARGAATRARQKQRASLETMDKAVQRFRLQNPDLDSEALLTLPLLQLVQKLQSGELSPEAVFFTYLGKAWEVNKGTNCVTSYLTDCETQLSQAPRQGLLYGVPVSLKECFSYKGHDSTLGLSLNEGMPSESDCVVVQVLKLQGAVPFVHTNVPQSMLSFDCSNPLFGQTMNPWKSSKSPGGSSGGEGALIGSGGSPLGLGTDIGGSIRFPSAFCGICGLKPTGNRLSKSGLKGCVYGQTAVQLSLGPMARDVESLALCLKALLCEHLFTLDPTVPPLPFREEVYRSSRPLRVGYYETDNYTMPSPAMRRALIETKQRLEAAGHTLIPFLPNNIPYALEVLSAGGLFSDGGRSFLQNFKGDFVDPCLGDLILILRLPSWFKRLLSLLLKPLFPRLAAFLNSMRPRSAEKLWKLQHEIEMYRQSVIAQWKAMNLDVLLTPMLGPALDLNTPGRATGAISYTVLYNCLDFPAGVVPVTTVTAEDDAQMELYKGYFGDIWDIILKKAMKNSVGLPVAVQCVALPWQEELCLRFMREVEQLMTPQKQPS
The experiment in a line: Inhibition of FAAH in rat brain membranes assessed as hydrolysis of [14C]-anandamide after 30 mins. Format: cell membranes. The method in brief:
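Rat brain membrane FAAH; activity read as hydrolysis of anandamide, with the inhibitor added without preincubation (pit = 0). Values are reported as IC50.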

In experiment [2] the target is T1, Fatty-acid amide hydrolase 1. The experiment in a line: Inhibition of FAAH in rat brain membranes assessed as hydrolysis of [14C]-anandamide preincubated for 20 mins before [14C]-anandamide addition measured after 30 mins. Format: cell membranes. The method in brief: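 Rat brain membrane FAAH; the inhibitor was preincubated with the enzyme for 20 min before anandamide hydrolysis was measured. Values are reported as IC50.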

Experiment [3] addresses T2, Fatty-acid amide hydrolase 1 (Homo sapiens, UniProt O00519).
T2 sequence (O00519 whole entry): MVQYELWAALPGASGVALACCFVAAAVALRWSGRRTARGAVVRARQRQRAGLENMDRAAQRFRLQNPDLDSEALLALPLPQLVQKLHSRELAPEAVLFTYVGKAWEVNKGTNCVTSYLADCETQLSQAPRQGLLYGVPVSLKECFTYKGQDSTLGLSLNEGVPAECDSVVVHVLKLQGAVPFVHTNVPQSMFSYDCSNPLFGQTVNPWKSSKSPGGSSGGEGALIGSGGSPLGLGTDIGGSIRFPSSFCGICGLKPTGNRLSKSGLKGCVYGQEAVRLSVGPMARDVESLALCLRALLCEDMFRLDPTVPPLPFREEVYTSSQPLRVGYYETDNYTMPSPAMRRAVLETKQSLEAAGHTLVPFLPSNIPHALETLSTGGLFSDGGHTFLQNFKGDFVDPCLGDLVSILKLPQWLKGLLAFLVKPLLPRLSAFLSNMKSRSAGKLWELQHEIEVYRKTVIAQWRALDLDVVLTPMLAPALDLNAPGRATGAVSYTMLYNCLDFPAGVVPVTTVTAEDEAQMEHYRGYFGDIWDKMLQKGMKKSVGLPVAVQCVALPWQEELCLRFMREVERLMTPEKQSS
The experiment in a line: Inhibition of human recombinant FAAH in assessed as hydrolysis of [14C]-anandamide preincubated for 20 mins before [14C]-anandamide addition measured after 30 mins. The method in brief:
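Human recombinant FAAH; the inhibitor was preincubated for 20 min before anandamide hydrolysis was measured. Values are reported as IC50.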

The target in experiment [4] is T3, Acetylcholinesterase (Homo sapiens, UniProt P22303). The experiment in a line: Inhibition of human recombinant AChE using acetylthiocholine iodide as substrate preincubated for 120 mins before substrate addition by Ellman's method. A general note: DTNB colorimetry detects thiols as they appear.
Experiment [5] concerns the target T4, Cholinesterase (Homo sapiens, UniProt P06276). The experiment in a line: Inhibition of human serum BuChE using butyrylthiocholine iodide as substrate preincubated for 15 mins before substrate addition by Ellman's method.
Experiment [6] concerns the target T3, Acetylcholinesterase. The experiment in a line: Inhibition of human recombinant AChE using acetylthiocholine iodide as substrate by Ellman's method. The following applies: TDE = time-dependent effect.
In experiment [7] the target is T4, Cholinesterase. The experiment in a line: Reversible inhibition of human serum BuChE using butyrylthiocholine iodide as substrate assessed as recovery of enzyme activity after 48 hrs by Ellman's method. Also noted: scale not given: the % may be the effect or the level left.
Experiment [8] concerns the target T3, Acetylcholinesterase. The experiment in a line: Reversible inhibition of human recombinant AChE using acetylthiocholine iodide as substrate assessed as recovery of enzyme activity after 48 hrs by Ellman's method. The arrangement: scale not given: the % may be the effect or the level left.
Experiment [9] has as its target T4, Cholinesterase. The experiment in a line: Inhibition of human serum BuChE using butyrylthiocholine iodide as substrate by Ellman's method. The following applies: TDE = time-dependent effect.

T3 sequence (P22303 whole entry): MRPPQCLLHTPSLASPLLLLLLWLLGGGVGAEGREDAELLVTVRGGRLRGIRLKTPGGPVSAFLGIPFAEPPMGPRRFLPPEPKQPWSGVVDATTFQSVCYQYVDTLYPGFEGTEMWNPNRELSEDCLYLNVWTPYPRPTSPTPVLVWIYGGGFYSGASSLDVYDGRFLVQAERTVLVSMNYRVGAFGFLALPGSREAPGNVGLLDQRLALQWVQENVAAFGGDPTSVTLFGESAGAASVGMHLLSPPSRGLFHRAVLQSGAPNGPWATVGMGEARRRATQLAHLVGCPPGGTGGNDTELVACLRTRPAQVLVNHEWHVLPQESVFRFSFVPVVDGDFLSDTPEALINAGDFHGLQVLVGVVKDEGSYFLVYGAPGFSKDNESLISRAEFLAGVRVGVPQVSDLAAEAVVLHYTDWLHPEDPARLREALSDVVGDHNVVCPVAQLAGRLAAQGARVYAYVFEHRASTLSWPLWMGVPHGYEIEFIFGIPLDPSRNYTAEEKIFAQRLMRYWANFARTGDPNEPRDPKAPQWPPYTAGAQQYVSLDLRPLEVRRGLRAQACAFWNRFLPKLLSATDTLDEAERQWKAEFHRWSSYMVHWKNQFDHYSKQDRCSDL
T4 sequence (P06276 whole entry): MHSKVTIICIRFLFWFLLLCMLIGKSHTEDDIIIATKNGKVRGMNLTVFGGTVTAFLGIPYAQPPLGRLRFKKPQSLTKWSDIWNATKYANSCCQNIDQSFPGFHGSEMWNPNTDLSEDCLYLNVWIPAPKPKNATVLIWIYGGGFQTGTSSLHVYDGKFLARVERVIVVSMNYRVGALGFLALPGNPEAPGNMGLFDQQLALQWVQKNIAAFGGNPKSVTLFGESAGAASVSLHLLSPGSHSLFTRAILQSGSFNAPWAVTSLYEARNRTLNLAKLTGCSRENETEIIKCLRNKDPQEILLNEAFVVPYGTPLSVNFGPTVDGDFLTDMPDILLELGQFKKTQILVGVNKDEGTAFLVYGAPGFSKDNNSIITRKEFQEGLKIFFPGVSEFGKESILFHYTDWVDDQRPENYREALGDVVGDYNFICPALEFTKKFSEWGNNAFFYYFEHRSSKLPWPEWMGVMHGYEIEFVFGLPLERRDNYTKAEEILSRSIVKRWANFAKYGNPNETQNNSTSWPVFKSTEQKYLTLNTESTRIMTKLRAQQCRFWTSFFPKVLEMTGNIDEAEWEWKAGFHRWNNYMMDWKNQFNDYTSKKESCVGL

With `CCCCCCCNC(=O)Oc1cccc(CN(C)CCCOc2ccc3c(=O)cc(-c4ccccc4)oc3c2)c1`, the IC50 in experiment [1] is 6810 nM.

With `CCCNC(=O)Oc1cccc(CN(C)CCCOc2ccc3c(=O)c4ccccc4oc3c2)c1`, the IC50 in [2] was 100 nM; in experiment [1] it was 9280 nM.

As to `CCCCCCCNC(=O)Oc1cccc(CN(C)CCCOc2ccc3c(=O)c4ccccc4oc3c2)c1`, the IC50 in experiment [2] amounted to 110 nM; in experiment [1], 3620 nM.

For `CCCCCCNC(=O)Oc1cccc(CN(C)CCCOc2ccc3c(=O)c4ccccc4oc3c2)c1`, the IC50 in experiment [2] is 290 nM; in [1], 4290 nM.

Take `CN(CCCOc1ccc2ccc(=O)oc2c1)Cc1cccc(OC(=O)NCCCCCc2ccccc2)c1`: the IC50 in experiment [3] is 2260 nM; at Acetylcholinesterase [4], 74.9 nM; against Cholinesterase [5] it was 1.57 nM; in experiment [2] it was 50 nM; in experiment [1], 280 nM. The inhibition result at Acetylcholinesterase [6] and on Cholinesterase [9] was “tde” throughout. Also, the Activity at Cholinesterase [7] amounted to 83%; at Acetylcholinesterase [8] it was 30%.

With `CN(CCCOc1ccc2ccc(=O)oc2c1)Cc1cccc(OC(=O)NCCCCCCCN2CCOCC2)c1`, the IC50 in [3] came to 14800 nM; on Acetylcholinesterase [4], 119 nM; at Cholinesterase [5], 11.2 nM; in experiment [2] it was 1820 nM; in experiment [1], 5590 nM. The inhibition entry at Acetylcholinesterase [6] and on Cholinesterase [9] was “tde” throughout.

For the molecule `CNC(=O)Oc1cccc(CN(C)CCCCCCCOc2ccc(-c3cc4ccccc4oc3=O)cc2)c1`, the IC50 in experiment [1] stood at 9200 nM.

Turning to `CN(CCCOc1ccc2c(=O)c3cccnc3oc2c1)Cc1cccc(OC(=O)NCCCCCCCN2CCOCC2)c1`, the IC50 in [3] is 39000 nM; on Acetylcholinesterase [4], 139 nM; at Cholinesterase [5], 27.6 nM; in [2], 2710 nM; in experiment [1], 4310 nM. Also, the inhibition result on Acetylcholinesterase [6] and on Cholinesterase [9] was “tde” each time.

With `CCCCNC(=O)Oc1cccc(CN(C)CCCOc2ccc3c(=O)cc(-c4ccccc4)oc3c2)c1`, the IC50 in [2] turned out to be 800 nM; in experiment [1], 5540 nM.

For the molecule `CN(CCCOc1ccc2c(=O)c3cccnc3oc2c1)Cc1cccc(OC(=O)NCCCCCc2ccccc2)c1`, the IC50 was determined as 520 nM in experiment [3]; 89.5 nM on Acetylcholinesterase [4]; 1.71 nM against Cholinesterase [5]; 40 nM in experiment [2]; 370 nM in experiment [1]. For the same molecule, the inhibition result on Acetylcholinesterase [6] and at Cholinesterase [9] was “tde” throughout.

Consider `CCCCNC(=O)Oc1cccc(CN(C)CCCOc2ccc3c(=O)c4cccnc4oc3c2)c1`, for which the IC50 is 1400 nM in experiment [2] and 4230 nM in experiment [1].

For the molecule `CCCCCCCNC(=O)Oc1cccc(CN(C)CCCOc2ccc3ccc(=O)oc3c2)c1`, the IC50 in [2] was 170 nM; in [1], 620 nM.

For `CCCCNC(=O)Oc1cccc(CN(C)CCCOc2ccc3ccc(=O)oc3c2)c1`, the IC50 in experiment [1] came to 8680 nM.

For the molecule `CCCCCCCNC(=O)Oc1cccc(CN(C)CCCOc2ccc3c(=O)c4cccnc4oc3c2)c1`, the IC50 stood at 400 nM in experiment [2] and 2210 nM in experiment [1].

Values taken from ChEMBL document CHEMBL2046402, “The First Dual ChE/FAAH Inhibitors: New Perspectives for Alzheimer's Disease?” (ACS Med Chem Lett, 2012).
